Measurements: ChEMBL document CHEMBL4033604, “Cytotoxicity and Mechanism of Action of the Marine-Derived Fungal Metabolite Trichodermamide B and Synthetic Analogues” (J Nat Prod, 2017)
Calls of active or inactive are those of the source.

Tested on: PC-3
Test: Cytotoxicity against human PC3 cells after 24 to 72 hrs by MTT assay
Assay type: functional, cell-based
Details: not given

SMILES | IC50 [µM]
COc1ccc([C@H]2SS[C@@]34C[C@]5(O)[C@H](Cl)C=C[C@@H](O)[C@@H]5ON3C(=O)[C@@H]2N(C)C4=O)c(O)c1OC | 0.51 to 5.11

Tested on: HeLa
Test: Induction of double stranded DNA breaks in human HeLa cells assessed as gamma-H2Ax phosphorylation at Ser139 residue at IC50 after 24 hrs by Hoechst 33342 staining-based indirect immunofluorescence microscopic method
Assay type: cell-based
Details: not given
How it was run: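 HeLa exposed 24 h to IC50 concentration or 0.6% DMSO; fixed in ice-cold MeOH 5 min, blocked 10% bovine calf serum 20 min, anti-γH2A.X (Ser139) 2 h then Alexa Fluor 594 secondary 1 h at room temperature; nuclei counterstained Hoechst 33342; foci scored by fluorescence microscopy; n = 2 experiments in duplicate.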

SMILES | Activity
CCOC(=O)C1=NO[C@H]2CC(=O)C=C[C@@]2(O)C1 | inactive
CCOC(=O)C1=NO[C@H]2CC(=O)[C@@H]3O[C@@H]3[C@@]2(O)C1 (relative stereo) | inactive
CCOC(=O)C1=NO[C@H]2[C@@H]3O[C@@H]3C=C[C@@]2(O)C1 | inactive
COc1ccc2cc(NC(=O)C3=NO[C@H]4[C@H](O)C=C[C@@H](Cl)[C@@]4(O)C3)c(=O)oc2c1OC [TRICHODERMAMIDE B] | Active
COc1ccc2cc(NC(=O)C3=NO[C@H]4CC(=O)C=C[C@@]4(O)C3)c(=O)oc2c1OC (relative stereo) | inactive

Tested on: HL-60
Test: Cytotoxicity against human HL60 cells
Assay type: functional, cell-based
Details: not given

SMILES | IC50 [µM]
COc1ccc2cc(NC(=O)C3=NO[C@H]4[C@H](O)C=C[C@@H](O)[C@@]4(O)C3)c(=O)oc2c1OC [TRICHODERMAMIDE A] | 89
COc1ccc2cc(NC(=O)[C@@]34C[C@]5(O)[C@@H](C=C[C@@H](O)[C@@H]5ON3)S4)c(=O)oc2c1OC | 84

Tested on: A549
Test: Cytotoxicity against human A549 cells
Assay type: functional, cell-based
Details: not given

SMILES | IC50 [µM]
COc1ccc2cc(NC(=O)C3=NO[C@H]4[C@H](O)C=C[C@@H](O)[C@@]4(O)C3)c(=O)oc2c1OC [TRICHODERMAMIDE A] | > 100
COc1ccc2cc(NC(=O)[C@@]34C[C@]5(O)[C@@H](C=C[C@@H](O)[C@@H]5ON3)S4)c(=O)oc2c1OC | > 100

Tested on: P388
Test: Cytotoxicity against mouse P388 cells
Assay type: functional, cell-based
Details: not given

SMILES | IC50 [µM]
COc1ccc2cc(NC(=O)C3=NO[C@H]4[C@H](O)C=C[C@@H](O)[C@@]4(O)C3)c(=O)oc2c1OC [TRICHODERMAMIDE A] | > 100
COc1ccc2cc(NC(=O)[C@@]34C[C@]5(O)[C@@H](C=C[C@@H](O)[C@@H]5ON3)S4)c(=O)oc2c1OC | > 100

Tested on: HeLa
Test: Cytotoxicity against human HeLa cells after 48 hrs by SRB assay
Assay type: functional, cell-based
Details: not given
How it was run: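 HeLa cells treated over a concentration range for 48 h; survival by sulforhodamine B staining relative to vehicle control; four-parameter nonlinear regression; IC50 and IC85 as concentrations giving 50% or 85% inhibition of cell density; time-zero cell density marks cytotoxicity threshold; mean ± SEM, n = 4 independent experiments in triplicate.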

SMILES | IC50 [µM] | IC85 [µM]
CCOC(=O)C1=NO[C@H]2CC(=O)C=C[C@@]2(O)C1 | 12 | 32
CCOC(=O)C1=NO[C@H]2C=C[C@@H]3O[C@@H]3[C@@]2(O)C1 | > 10 | > 10
COc1ccc2cc(NC(=O)C3=NO[C@H]4[C@H](O)C=C[C@@H](O)[C@@]4(O)C3)c(=O)oc2c1OC [TRICHODERMAMIDE A] | > 10 | > 10
CNc1cc2ccc(OC)c(OC)c2oc1=O | > 10 | > 10
CCOC(=O)C1=NO[C@H]2C=CC=C[C@@]2(O)C1 | > 10 | > 10
CCOC(=O)C1=NO[C@H]2CC(=O)[C@@H]3O[C@@H]3[C@@]2(O)C1 (relative stereo) | 1.4 | 3.4
COc1ccc2cc(N(C)C(=O)C3=NO[C@H]4[C@H](O)C=C[C@@H](O)[C@@]4(O)C3)c(=O)oc2c1OC [TRICHODERMAMIDE C] | > 10 | > 10
COc1ccc2cc(N(C)C(=O)C3=NO[C@H]4C=CC=C[C@@]4(O)C3)c(=O)oc2c1OC | > 10 | > 10
CCOC(=O)C1=NO[C@H]2[C@@H]3O[C@@H]3C=C[C@@]2(O)C1 | 21 | 51
COc1ccc2cc(N)c(=O)oc2c1OC | > 10 | > 10
COc1ccc2cc(NC(=O)C3=NO[C@H]4[C@H](O)C=C[C@@H](Cl)[C@@]4(O)C3)c(=O)oc2c1OC [TRICHODERMAMIDE B] | 3.1 | 18
COc1ccc2cc(NC(=O)C3=NO[C@H]4CC(=O)[C@@H]5O[C@@H]5[C@@]4(O)C3)c(=O)oc2c1OC | > 10 | > 10
COc1ccc2cc(N(C)C(=O)C3=NO[C@H]4[C@@H]5O[C@@H]5C=C[C@@]4(O)C3)c(=O)oc2c1OC | > 10 | > 10
COc1ccc2cc(NC(=O)C3=NO[C@H]4C=C[C@@H]5O[C@@H]5[C@@]4(O)C3)c(=O)oc2c1OC | > 10 | > 10
COc1ccc2cc(N(C)C(=O)C3=NO[C@H]4C=C[C@@H]5O[C@@H]5[C@@]4(O)C3)c(=O)oc2c1OC | > 10 | > 10
COc1ccc2cc(NC(=O)C3=NO[C@H]4C=CC=C[C@@]4(O)C3)c(=O)oc2c1OC | > 10 | > 10
COc1ccc2cc(NC(=O)C3=NO[C@H]4CC(=O)C=C[C@@]4(O)C3)c(=O)oc2c1OC (relative stereo) | 5.7 | 12

Tested on: HeLa
Test: Cytotoxicity against human HeLa cells assessed as inhibition of colony formation pretreated for 4 hrs followed by compound washout measured after 10 days by crystal violet staining based assay
Assay type: functional, cell-based
Details: not given
How it was run: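 HeLa plated at 150 cells per dish, exposed 4 h to DMSO or IC85 concentration, washed with PBS, regrown in fresh medium 10 days; fixed, stained with 0.5% crystal violet in 10% methanol, colonies counted; n = 3−5 experiments in duplicate; one-way ANOVA.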

SMILES | inhibition
CCOC(=O)C1=NO[C@H]2CC(=O)C=C[C@@]2(O)C1 | Active
CCOC(=O)C1=NO[C@H]2CC(=O)[C@@H]3O[C@@H]3[C@@]2(O)C1 (relative stereo) | inactive
CCOC(=O)C1=NO[C@H]2[C@@H]3O[C@@H]3C=C[C@@]2(O)C1 | inactive
COc1ccc2cc(NC(=O)C3=NO[C@H]4[C@H](O)C=C[C@@H](Cl)[C@@]4(O)C3)c(=O)oc2c1OC [TRICHODERMAMIDE B] | Active
COc1ccc2cc(NC(=O)C3=NO[C@H]4CC(=O)C=C[C@@]4(O)C3)c(=O)oc2c1OC (relative stereo) | inactive

Tested on: HeLa
Test: Cell cycle arrest in human HeLa cells assessed as accumulation at G2/M phase at IC85 after 24 hrs by Krishan's reagent staining-based flow cytometric method
Assay type: functional
Details: not given

SMILES | Activity
CCOC(=O)C1=NO[C@H]2CC(=O)C=C[C@@]2(O)C1 | Active

Tested on: HeLa
Test: Cell cycle arrest in human HeLa cells at IC85 after 4 to 24 hrs by Krishan's reagent staining-based flow cytometric method
Assay type: functional
Details: not given

SMILES | Activity
CCOC(=O)C1=NO[C@H]2CC(=O)[C@@H]3O[C@@H]3[C@@]2(O)C1 (relative stereo) | inactive
CCOC(=O)C1=NO[C@H]2[C@@H]3O[C@@H]3C=C[C@@]2(O)C1 | inactive
COc1ccc2cc(NC(=O)C3=NO[C@H]4CC(=O)C=C[C@@]4(O)C3)c(=O)oc2c1OC (relative stereo) | inactive

Tested on: HeLa
Test: Induction of apoptosis in human HeLa cells assessed as upregulation of cleaved PARP protein levels at IC85 after 24 hrs by Western blot analysis
Assay type: functional, cell-based
Details: not given
How it was run: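 HeLa treated with IC85 concentration or 0.1% DMSO over a 4, 8, 16, 24 h time course; whole-cell lysates (protease inhibitors, 50 mM NaF, 200 μM Na3VO4, 1 mM PMSF), equal protein on 12% Bis-Tris SDS-PAGE, PVDF blot probed for cleaved PARP with GAPDH loading control (1:1000); two independent experiments.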

SMILES | Activity
CCOC(=O)C1=NO[C@H]2CC(=O)[C@@H]3O[C@@H]3[C@@]2(O)C1 (relative stereo) | inactive
CCOC(=O)C1=NO[C@H]2[C@@H]3O[C@@H]3C=C[C@@]2(O)C1 | inactive
COc1ccc2cc(NC(=O)C3=NO[C@H]4CC(=O)C=C[C@@]4(O)C3)c(=O)oc2c1OC (relative stereo) | inactive

Tested on: CWR22R
Test: Cytotoxicity against human 22Rv1 cells after 24 to 72 hrs by MTT assay
Assay type: functional, cell-based
Details: not given

SMILES | IC50 [µM]
COc1ccc([C@H]2SS[C@@]34C[C@]5(O)[C@H](Cl)C=C[C@@H](O)[C@@H]5ON3C(=O)[C@@H]2N(C)C4=O)c(O)c1OC | 0.51 to 5.11

Tested on: not listed separately
Test: Cytotoxicity against mouse lymphoma cells by MTT assay
Assay type: functional, cell-based
Details: Lymphoma cell

SMILES | IC50 [µM]
COc1ccc([C@H]2SS[C@@]34C[C@]5(O)[C@H](Cl)C=C[C@@H](O)[C@@H]5ON3C(=O)[C@@H]2N(C)C4=O)c(O)c1OC | 2

Tested on: LNCaP
Test: Cytotoxicity against human LNCAP cells after 24 to 72 hrs by MTT assay
Assay type: functional, cell-based
Details: not given

SMILES | IC50 [µM]
COc1ccc([C@H]2SS[C@@]34C[C@]5(O)[C@H](Cl)C=C[C@@H](O)[C@@H]5ON3C(=O)[C@@H]2N(C)C4=O)c(O)c1OC | 0.51 to 5.11
